# According to ChEMBL document CHEMBL5058577, “EUbOPEN Chemogenomics Library 2 (Multiplex)” (2022):
# System: Fibroblast
# Experiment: Multiplex assay against human fibroblast
# Type: toxicity, cell-based
# Procedure, shortened: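 Tubulin, mitochondrial-mass and membrane-permeability phenotypes are per cents of healthy-nucleus cells. Cells were gated by CellPathfinder machine learning into Hoechst high-intensity objects or normal cells, normal cells into healthy, pyknosed or fragmented nuclei, and pyknosed cells into mitotic or apoptotic. Before that, live cells stained at seeding with Hoechst33342, BioTracker Green Microtubule Cytoskeleton Dye, MitoTracker Red and Annexin V Alexa Fluor 680 were imaged on a CQ1 microscope at 37°C and 5% CO2 after compound addition.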
# [1] = 12 h, 1 µM, compound concentration 1 uM, replicate 1
# [2] = 12 h, 1 µM, compound concentration 1 uM, replicate 2
# [3] = 12 h, 10 µM, compound concentration 10 uM, replicate 1
# [4] = 12 h, 10 µM, compound concentration 10 uM, replicate 2
# [5] = 24 h, 1 µM, compound concentration 1 uM, replicate 1
# [6] = 24 h, 1 µM, compound concentration 1 uM, replicate 2
# [7] = 24 h, 10 µM, compound concentration 10 uM, replicate 1
# [8] = 24 h, 10 µM, compound concentration 10 uM, replicate 2
# [9] = 48 h, 1 µM, compound concentration 1 uM, replicate 1
# [10] = 48 h, 1 µM, compound concentration 1 uM, replicate 2
# [11] = 48 h, 10 µM, compound concentration 10 uM, replicate 1
# [12] = 48 h, 10 µM, compound concentration 10 uM, replicate 2
smiles,measurement,setting,value
CCCCC1=NC2(CCCC2)C(=O)N1Cc1ccc(-c2ccccc2-c2nnn[nH]2)cc1 [IRBESARTAN],Population Apoptotic (%),[1],40%
same,Population Fragmented Nuclei (%),[1],14%
same,Population Healthy Nuclei (%),[1],67%
same,Population Hoechst High Intensity Objects (%),[1],1%
same,Population Membrane Permeable-Phenotype (%),[1],0%
same,Population Mitochondria Different-Phenotype (%),[1],5%
same,Population Mitotic Cells (%),[1],59%
same,Population Normal (%),[1],98%
same,Population Pyknosed Nuclei (%),[1],17%
same,Population Tubulin-Different-Phenotype (%),[1],28%
same,Total Cell Count,[1],159
same,Population Apoptotic (%),[2],38%
same,Population Fragmented Nuclei (%),[2],24%
same,Population Healthy Nuclei (%),[2],55%
same,Population Hoechst High Intensity Objects (%),[2],3%
same,Population Membrane Permeable-Phenotype (%),[2],7%
same,Population Mitochondria Different-Phenotype (%),[2],2%
same,Population Mitotic Cells (%),[2],61%
same,Population Normal (%),[2],96%
same,Population Pyknosed Nuclei (%),[2],20%
same,Population Tubulin-Different-Phenotype (%),[2],43%
same,Total Cell Count,[2],187
same,Population Apoptotic (%),[3],60%
same,Population Fragmented Nuclei (%),[3],11%
same,Population Healthy Nuclei (%),[3],74%
same,Population Hoechst High Intensity Objects (%),[3],3%
same,Population Membrane Permeable-Phenotype (%),[3],3%
same,Population Mitochondria Different-Phenotype (%),[3],4%
same,Population Mitotic Cells (%),[3],40%
same,Population Normal (%),[3],96%
same,Population Pyknosed Nuclei (%),[3],13%
same,Population Tubulin-Different-Phenotype (%),[3],37%
same,Total Cell Count,[3],151
same,Population Apoptotic (%),[4],45%
same,Population Fragmented Nuclei (%),[4],32%
same,Population Healthy Nuclei (%),[4],48%
same,Population Hoechst High Intensity Objects (%),[4],7%
same,Population Membrane Permeable-Phenotype (%),[4],12%
same,Population Mitochondria Different-Phenotype (%),[4],3%
same,Population Mitotic Cells (%),[4],54%
same,Population Normal (%),[4],92%
same,Population Pyknosed Nuclei (%),[4],18%
same,Population Tubulin-Different-Phenotype (%),[4],53%
same,Total Cell Count,[4],129
same,Population Apoptotic (%),[5],47%
same,Population Fragmented Nuclei (%),[5],19%
same,Population Healthy Nuclei (%),[5],69%
same,Population Hoechst High Intensity Objects (%),[5],2%
same,Population Membrane Permeable-Phenotype (%),[5],1%
same,Population Mitochondria Different-Phenotype (%),[5],3%
same,Population Mitotic Cells (%),[5],52%
same,Population Normal (%),[5],97%
same,Population Pyknosed Nuclei (%),[5],10%
same,Population Tubulin-Different-Phenotype (%),[5],22%
same,Total Cell Count,[5],170
same,Population Apoptotic (%),[6],31%
same,Population Fragmented Nuclei (%),[6],25%
same,Population Healthy Nuclei (%),[6],57%
same,Population Hoechst High Intensity Objects (%),[6],3%
same,Population Mitochondria Different-Phenotype (%),[6],0%
same,Population Mitotic Cells (%),[6],68%
same,Population Normal (%),[6],96%
same,Population Pyknosed Nuclei (%),[6],16%
same,Population Tubulin-Different-Phenotype (%),[6],40%
same,Total Cell Count,[6],183
same,Population Apoptotic (%),[7],56%
same,Population Fragmented Nuclei (%),[7],9%
same,Population Healthy Nuclei (%),[7],74%
same,Population Hoechst High Intensity Objects (%),[7],1%
same,Population Membrane Permeable-Phenotype (%),[7],3%
same,Population Mitochondria Different-Phenotype (%),[7],7%
same,Population Mitotic Cells (%),[7],44%
same,Population Normal (%),[7],98%
same,Population Pyknosed Nuclei (%),[7],16%
same,Population Tubulin-Different-Phenotype (%),[7],37%
same,Total Cell Count,[7],155
same,Population Apoptotic (%),[8],45%
same,Population Fragmented Nuclei (%),[8],36%
same,Population Healthy Nuclei (%),[8],47%
same,Population Hoechst High Intensity Objects (%),[8],2%
same,Population Membrane Permeable-Phenotype (%),[8],8%
same,Population Mitochondria Different-Phenotype (%),[8],5%
same,Population Mitotic Cells (%),[8],55%
same,Population Normal (%),[8],97%
same,Population Tubulin-Different-Phenotype (%),[8],60%
same,Total Cell Count,[8],125
same,Population Apoptotic (%),[9],60%
same,Population Fragmented Nuclei (%),[9],21%
same,Population Healthy Nuclei (%),[9],69%
same,Population Hoechst High Intensity Objects (%),[9],3%
same,Population Membrane Permeable-Phenotype (%),[9],0%
same,Population Mitochondria Different-Phenotype (%),[9],4%
same,Population Mitotic Cells (%),[9],40%
same,Population Normal (%),[9],96%
same,Population Pyknosed Nuclei (%),[9],8%
same,Population Tubulin-Different-Phenotype (%),[9],31%
same,Total Cell Count,[9],173
same,Population Apoptotic (%),[10],55%
same,Population Fragmented Nuclei (%),[10],31%
same,Population Healthy Nuclei (%),[10],58%
same,Population Hoechst High Intensity Objects (%),[10],2%
same,Population Membrane Permeable-Phenotype (%),[10],2%
same,Population Mitochondria Different-Phenotype (%),[10],1%
same,Population Mitotic Cells (%),[10],44%
same,Population Normal (%),[10],97%
same,Population Pyknosed Nuclei (%),[10],10%
same,Population Tubulin-Different-Phenotype (%),[10],39%
same,Total Cell Count,[10],178
same,Population Apoptotic (%),[11],61%
same,Population Fragmented Nuclei (%),[11],14%
same,Population Healthy Nuclei (%),[11],66%
same,Population Hoechst High Intensity Objects (%),[11],2%
same,Population Membrane Permeable-Phenotype (%),[11],1%
same,Population Mitochondria Different-Phenotype (%),[11],5%
same,Population Mitotic Cells (%),[11],38%
same,Population Normal (%),[11],97%
same,Population Pyknosed Nuclei (%),[11],18%
same,Population Tubulin-Different-Phenotype (%),[11],38%
same,Total Cell Count,[11],141
same,Population Apoptotic (%),[12],37%
same,Population Fragmented Nuclei (%),[12],37%
same,Population Healthy Nuclei (%),[12],48%
same,Population Hoechst High Intensity Objects (%),[12],0%
same,Population Membrane Permeable-Phenotype (%),[12],3%
same,Population Mitochondria Different-Phenotype (%),[12],1%
same,Population Mitotic Cells (%),[12],62%
same,Population Normal (%),[12],99%
same,Population Pyknosed Nuclei (%),[12],13%
same,Population Tubulin-Different-Phenotype (%),[12],58%
same,Total Cell Count,[12],117
